Measurements as given in ChEMBL document CHEMBL4706620, “Design, synthesis, biological activity evaluation of 3-(4-phenyl-1H-imidazol-2-yl)-1H-pyrazole derivatives as potent JAK 2/3 and aurora A/B kinases multi-targeted inhibitors” (Eur J Med Chem, 2021).
Calls of active or inactive are those of the source. No cut-off for these calls is given here.

Key:
[1] = molecular target: Tyrosine-protein kinase JAK2 (Homo sapiens, UniProt O60674); assay: Inhibition of JAK2 (unknown origin) incubated for 40 mins in presence of ATP by Kinase-glo luminescence assay
[2] = molecular target: T1, Tyrosine-protein kinase JAK3 (Homo sapiens, UniProt P52333); assay: Inhibition of JAK3 (unknown origin) incubated for 40 mins in presence of ATP by Kinase-glo luminescence assay
T1 sequence (P52333 whole entry): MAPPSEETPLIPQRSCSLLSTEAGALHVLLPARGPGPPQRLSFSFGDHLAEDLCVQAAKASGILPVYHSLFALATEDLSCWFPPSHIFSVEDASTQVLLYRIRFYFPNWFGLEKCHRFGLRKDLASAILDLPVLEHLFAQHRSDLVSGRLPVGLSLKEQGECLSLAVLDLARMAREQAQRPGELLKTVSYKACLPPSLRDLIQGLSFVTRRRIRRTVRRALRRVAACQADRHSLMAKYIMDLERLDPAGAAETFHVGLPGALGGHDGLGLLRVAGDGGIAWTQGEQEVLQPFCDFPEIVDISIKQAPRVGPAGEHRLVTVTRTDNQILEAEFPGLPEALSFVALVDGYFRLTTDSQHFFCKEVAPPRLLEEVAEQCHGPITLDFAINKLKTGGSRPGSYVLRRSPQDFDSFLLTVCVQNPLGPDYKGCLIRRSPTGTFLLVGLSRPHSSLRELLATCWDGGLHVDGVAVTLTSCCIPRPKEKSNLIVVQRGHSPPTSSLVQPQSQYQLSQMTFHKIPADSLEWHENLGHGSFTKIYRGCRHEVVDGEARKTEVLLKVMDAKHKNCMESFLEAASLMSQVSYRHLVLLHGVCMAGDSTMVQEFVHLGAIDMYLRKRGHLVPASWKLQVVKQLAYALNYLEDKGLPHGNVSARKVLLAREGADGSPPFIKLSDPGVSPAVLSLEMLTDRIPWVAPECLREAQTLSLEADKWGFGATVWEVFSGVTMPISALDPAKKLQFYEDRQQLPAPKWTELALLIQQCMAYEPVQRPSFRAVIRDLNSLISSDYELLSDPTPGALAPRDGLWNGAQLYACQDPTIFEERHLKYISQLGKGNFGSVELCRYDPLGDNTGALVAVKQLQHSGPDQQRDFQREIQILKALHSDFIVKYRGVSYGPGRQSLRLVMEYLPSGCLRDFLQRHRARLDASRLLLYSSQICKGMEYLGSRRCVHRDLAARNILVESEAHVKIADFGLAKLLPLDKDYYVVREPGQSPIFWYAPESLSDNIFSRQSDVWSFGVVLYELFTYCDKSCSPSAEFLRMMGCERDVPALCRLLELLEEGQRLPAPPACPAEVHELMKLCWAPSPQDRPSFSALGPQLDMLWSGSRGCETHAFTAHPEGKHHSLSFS

[3] = test system: K562; assay: Antiproliferative activity against human K562 cells assessed as reduction in cell growth measured after 72 hrs by CCK8 assay; format: functional, cell-based; details: K562, 72 h
[4] = molecular target: JAK2/JAK3 (Homo sapiens) (UniProt P52333+O60674); assay: Inhibition of JAK2/3 in human HCT116 cells assessed as inhibition of STAT5 phosphorylation at 1 to 20 uM measured after 48 hrs by Western blot analysis; format: cell-based; details: HCT-116, dose 1-20 µM
Summary of the method: (§1)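 K562 or HCT116 cells treated 48 h at 1, 10 and 20 µM alongside untreated control; lysed in cold RIPA, protein by BCA, SDS-PAGE, nitrocellulose transfer, 5% milk block, primary antibody overnight at 4 °C, secondary 1 h; p-Aurora A, p-Aurora B, p-STAT3, p-STAT5 probed with GAPDH loading control.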

[5] = molecular target: T2, Aurora kinase A (Homo sapiens) (UniProt O14965); assay: Inhibition of Aurora A phosphorylation in human K562 cells incubated for 48 hrs by Western blot analysis; format: cell-based; details: dose 1-20 µM; summary of the method: as §1
T2 sequence (whole entry): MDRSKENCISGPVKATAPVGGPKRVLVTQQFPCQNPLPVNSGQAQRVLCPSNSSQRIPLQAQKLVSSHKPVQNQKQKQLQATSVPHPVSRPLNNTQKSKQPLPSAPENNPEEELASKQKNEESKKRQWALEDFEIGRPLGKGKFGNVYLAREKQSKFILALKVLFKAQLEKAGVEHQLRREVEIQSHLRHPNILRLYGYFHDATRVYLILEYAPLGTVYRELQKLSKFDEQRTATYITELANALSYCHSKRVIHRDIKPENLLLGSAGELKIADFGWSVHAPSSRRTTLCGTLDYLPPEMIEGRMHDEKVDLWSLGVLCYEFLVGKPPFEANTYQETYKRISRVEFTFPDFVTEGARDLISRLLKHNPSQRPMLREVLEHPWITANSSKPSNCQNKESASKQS

[6] = test system: K562; assay: Cell cycle arrest in human K562 cells assessed as accumulation of diploid cells at G1 phase at 1 uM incubated for 48 hrs by propidium iodide staining based flow cytometric analysis (reference value: 56.33 %); format: functional
[7] = test system: K562; assay: Cell cycle arrest in human K562 cells assessed as accumulation at […] phase at 1 uM incubated for 48 hrs by propidium iodide staining based flow cytometric analysis (reference value: 1.90 %); format: functional
[8] = test system: K562; assay: Cell cycle arrest in human K562 cells assessed as accumulation at […] phase at 10 uM incubated for 48 hrs by propidium iodide staining based flow cytometric analysis (reference value: 1.90 %); format: functional
[9] = test system: K562; assay: Cell cycle arrest in human K562 cells assessed as accumulation of diploid cells at G2 phase at 20 uM incubated for 48 hrs by propidium iodide staining based flow cytometric analysis (reference value: 7.73 %); format: functional
[10] = test system: K562; assay: Cell cycle arrest in human K562 cells assessed as accumulation of diploid cells at S phase at 20 uM incubated for 48 hrs by propidium iodide staining based flow cytometric analysis (reference value: 35.94 %); format: functional
[11] = test system: K562; assay: Cell cycle arrest in human K562 cells assessed as accumulation at […] phase at 20 uM incubated for 48 hrs by propidium iodide staining based flow cytometric analysis (reference value: 1.90 %); format: functional
[12] = test system: HCT-116; assay: Cell cycle arrest in human HCT116 cells assessed as accumulation of diploid cells at G2 phase at 1 uM incubated for 48 hrs by propidium iodide staining based flow cytometric analysis (reference value: 10.46 %); format: functional
[13] = test system: HCT-116; assay: Cell cycle arrest in human HCT116 cells assessed as accumulation of diploid cells at S phase at 1 uM incubated for 48 hrs by propidium iodide staining based flow cytometric analysis (reference value: 11.92 %); format: functional
[14] = organism: Homo sapiens; assay: Selectivity for JAK2 (unknown origin) over Aurora B (unknown origin)
[15] = organism: Homo sapiens; assay: Selectivity for JAK3 (unknown origin) over Aurora B (unknown origin)
[16] = test system: HCT-116; assay: Cell cycle arrest in human HCT116 cells assessed as accumulation of diploid cells at G1 phase at 20 uM incubated for 48 hrs by propidium iodide staining based flow cytometric analysis (reference value: 77.62 %); format: functional
[17] = test system: HCT-116; assay: Cell cycle arrest in human HCT116 cells assessed as accumulation at […] phase at 20 uM incubated for 48 hrs by propidium iodide staining based flow cytometric analysis (reference value: 2.01 %); format: functional

Sequence of JAK2/JAK3 (Homo sapiens) (O60674 whole entry, looked up, one chain of several): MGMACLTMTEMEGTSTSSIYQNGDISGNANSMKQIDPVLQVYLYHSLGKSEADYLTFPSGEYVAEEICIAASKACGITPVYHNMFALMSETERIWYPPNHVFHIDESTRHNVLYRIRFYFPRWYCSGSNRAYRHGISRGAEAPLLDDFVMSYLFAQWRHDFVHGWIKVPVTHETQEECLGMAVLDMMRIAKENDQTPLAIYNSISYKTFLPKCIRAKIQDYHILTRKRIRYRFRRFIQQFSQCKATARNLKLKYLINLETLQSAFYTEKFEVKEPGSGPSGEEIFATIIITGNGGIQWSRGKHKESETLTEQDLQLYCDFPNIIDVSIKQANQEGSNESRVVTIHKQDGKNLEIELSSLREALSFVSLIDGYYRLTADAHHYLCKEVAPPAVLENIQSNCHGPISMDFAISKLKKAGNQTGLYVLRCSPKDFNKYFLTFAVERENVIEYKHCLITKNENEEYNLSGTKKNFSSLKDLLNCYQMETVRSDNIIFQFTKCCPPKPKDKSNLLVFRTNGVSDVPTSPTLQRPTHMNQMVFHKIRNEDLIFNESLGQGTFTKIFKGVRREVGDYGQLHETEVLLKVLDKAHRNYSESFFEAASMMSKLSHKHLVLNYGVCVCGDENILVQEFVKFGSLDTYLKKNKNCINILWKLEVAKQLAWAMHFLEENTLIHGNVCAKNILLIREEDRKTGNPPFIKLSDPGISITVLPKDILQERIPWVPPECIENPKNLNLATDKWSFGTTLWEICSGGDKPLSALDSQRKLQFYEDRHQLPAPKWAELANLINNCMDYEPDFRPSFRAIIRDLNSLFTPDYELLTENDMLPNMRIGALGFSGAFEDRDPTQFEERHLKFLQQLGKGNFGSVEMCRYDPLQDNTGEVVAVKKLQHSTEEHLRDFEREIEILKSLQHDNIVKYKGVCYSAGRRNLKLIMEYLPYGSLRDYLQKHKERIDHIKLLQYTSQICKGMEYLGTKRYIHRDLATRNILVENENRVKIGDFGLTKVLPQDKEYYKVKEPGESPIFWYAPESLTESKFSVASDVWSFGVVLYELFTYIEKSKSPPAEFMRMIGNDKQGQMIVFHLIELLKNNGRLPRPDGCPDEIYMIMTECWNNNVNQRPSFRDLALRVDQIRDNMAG
Sequence of Tyrosine-protein kinase JAK2 (O60674 whole entry): as the sequence (O60674 whole entry, looked up, one chain of several) above

IC50 [1]: 0.166 µM
IC50 [2]: 0.057 µM
IC50 [3]: 6.73 µM
inhibition [4]: Active
inhibition [5]: Dose-dependent effect
Selectivity ratio [14]: 20
Selectivity ratio [15]: 20
Compound: O=C(Nc1c[nH]nc1-c1nc(-c2ccc(CN3CCOCC3)cc2)c[nH]1)c1cccc(Cl)c1
Activity [6]: 56.05%
Activity [7]: 1.9%
Activity [8]: 2.09%
Activity [9]: 19%
Activity [10]: 35.1%
Activity [11]: 2.06%
Activity [12]: 13.34%
Activity [13]: 14.46%
Activity [16]: 57.52%
Activity [17]: 1.98%
